Assay outcomes as filed in PubChem.
Lmaj promast – Leishmania major promastigote growth inhibition, primary screen | Leishmania major promastigotes, resazurin fluorescence viability | inhibition, % at 10 µM | 200,000 tested, 9% active; in the data active means inhibition above about 50%;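 further: promastigotes grown with compound for 44 hours at 28 °C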
Calb FLC – C. albicans growth inhibition with fluconazole, primary screen, CaCi-2 strain, Alamar Blue fluorescence; C. albicans CaCi-2 + fluconazole, 48 h; growth inhibition, % (concentration not given with the values); 300,000 tested, 0.57% active; AID 1979, 2009;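 active means growth inhibition above about 58% in most replicates, limit read from the data, passing the limit was not always enough; inconclusive means exactly half the replicates above a set limit; inactive means most replicates below a set limit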;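 further: all wells also contain fluconazole at 8 µg/ml as a sub-toxic cotreatment; 0% = median of DMSO wells and 100% = median of geldanamycin control wells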
NALP1 yeast inh – NALP1 inflammasome inhibitors in reconstituted yeast, colorimetric, S. cerevisiae, triplicate retest; S. cerevisiae NALP1/ASC/caspase-1 growth, X-gal OD620, 72 h; inhibition, % at 10 µM; 280,000 tested, 0.61% active; in the data active means inhibition mostly above about 24%, no sharp cut-off; inactive means mostly below about 32%
T cruzi inh – inhibitors of intracellular T. cruzi growth, primary screen, luminescence, NIH3T3 host cells; inhibition, % (test concentration not listed); T. cruzi beta-gal in NIH3T3, 90 h; 300,000 tested, 1.4% active; AID 1885, 2009;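 active means mean inhibition across valid replicates above about 55%, limit read from the data; inconclusive means mean below that limit but half or more replicates reach it; inactive means mean below it, under half of replicates reach it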;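 further: signal also drops with host cell toxicity which is not excluded here; 0% = plate median of DMSO wells and 100% = zero luminescence signal; higher percent means less beta-gal luminescence so fewer parasites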
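assay system = mouse NIH/3T3 fibroblasts infected with β-gal-expressing T. cruzi Tulahuen C4 | input = 5,000 NIH/3T3 host cells per well | buffer or medium = DMEM plus 2% FBS | timing = 3 h host attachment, then at least 90 h co-culture | measured by = GalScreen luminescence, 60 min | evaluation = luminescence reflecting intracellular parasite burden, expressed as percent inhibition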
NLRP3 yeast inh – NALP3 inflammasome inhibitors in reconstituted yeast, primary screen, luminescence, uHTS. Yeast reconstituted NLRP3/ASC/caspase-1, beta-gal luminescence, 24 h. inhibition, % at 10 µM. 330,000 tested, 0.39% active;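 active means inhibition of 50% or more; inactive means inhibition below 50%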;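 further: plate controls were induced DMSO wells for no effect and uninduced yeast grown without galactose for full effect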
PolyA inh – polyadenylation inhibitors in yeast reporter cells, primary screen, luminescence, S. cerevisiae | AID 1875, 2009 | S. cerevisiae SKY197-pL101 polyadenylation reporter, beta-gal luminescence; efflux-impaired pdr1/pdr3 knockout yeast; score 100 = 6 SD above DMSO | 300,000 tested, 0.02% active | activity score, % at 12 µM;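 active means lowest replicate activity score at least 50, where 100 means six control SD above control mean; inconclusive means lowest score under 50 but half or more replicates reach 50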;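 further: yeast exposed to compound for 9 h at 30 °C; higher score means more reporter readthrough which indicates perturbed polyadenylation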
An asterisk follows results filed as active; ? = inconclusive; · = no result shown. The full list was thinned out, with hits kept by preference.

SMILES	Lmaj promast	Calb FLC	NALP1 yeast inh	T cruzi inh	NLRP3 yeast inh	PolyA inh
Cc1ccccc1OCc1nc(-c2ccc(NC(=O)c3cccs3)cc2)no1	71*	6	30	37	16	-10
COc1nc(-c2ccccc2)cc(-c2ccc(OC)c(OC)c2)n1	61*	42	18	·	23	-17
O=S(=O)(c1ccc(F)cc1)c1nc(-c2ccccc2F)oc1N1CCCCC1	15	11	7	71*	6	-13
O=C(Cc1c(F)cccc1Cl)NC1CCN(Cc2ccccc2)CC1	·	-10	2	?	11	11
COc1ccc(NC(=O)c2c(-c3c(Cl)cccc3Cl)noc2C)cn1	·	3	6	-3	5	4
Cc1ccc2[nH]c3c(N4CCc5ccccc5C4)ncnc3c2c1	68*	60	8	8	21	-29
Cc1ccc(S(=O)(=O)NNC(=O)C2COc3ccccc3O2)cc1C (stereo unspecified)	-6	2	40*	3	-4	11
CCn1c(Cc2ccccc2)nnc1SCC(=O)Nc1ccccc1F	-3	3	33*	4	12	-13
CCOC(=O)N1CCN(S(=O)(=O)c2cc(OCC(=O)NC3CCCCC3)c(C)cc2Cl)CC1	64*	4	23	20	5	0
CCOC(=O)Cc1nc(-c2ccc(Cl)cc2)n[nH]1	2	-2	10	-7	13	24
CC1CCc2sc(C(=O)NCCCn3ccnc3)cc2C1 (stereo unspecified)	·	7	17	-7	4	-3
Cc1ccc2c(c1)c(N=Nc1cccc(C(=O)O)c1)c(O)n2C	0	53	-3	-9	16	-18
COc1ccc(C/C(C)=N/NC(=S)Nc2ccc(Cl)cc2)cc1	·	-1	·	-13	16	-2
COc1ccccc1Nc1nc(N)nc(-c2oc3ccccc3c2C)n1	-5	?	16	7	5	-5
Cc1ccc(CS(=O)(=O)c2ncc(Cl)c(C(=O)Nc3ccc(OC(F)F)cc3)n2)cc1	·	-2	10	-22	49	-65
COc1ccc(-c2cc3cc4c(cc3cn2)OCO4)cc1	·	·	·	·	23	·
O=C(Nc1ccc2oc(-c3cccc4ccccc34)nc2c1)c1ncn[nH]1	-1	-5	11	39	9	-9
CCOC(=O)C1CCN(CC(O)COc2ccc(C(C)(C)CC)cc2)CC1 (stereo unspecified)	97*	-42	19	14	13	-59
C#CCOc1ccc(Cl)cc1/C=N/O	-1	14	-10	2	-15	-11
O=C(N/N=C/c1ccc(-c2cccc([N+](=O)[O-])c2)o1)c1cccs1	-1	-1	-6	80*	13	-8
CCOC(=O)CSc1cccc2cccnc12	91*	5	-17	27	9	-22
Cc1ccc(NC(=O)Cc2ccc(F)cc2)cc1	12	-12	-10	-8	13	22
CCOC(=O)/C(C#N)=C/Nc1cc(C(=O)OCC)cc2c(OC)c(OC)ccc12	·	·	5	·	6	·
Cc1ccc(S(=O)(=O)NCCC2(C(C)C)CCOC(C)(C)C2)cc1 (stereo unspecified)	95*	4	17	8	19	-13
Cc1ccc(-n2c(-c3ccc(Br)cc3)c[n+]3c2CCc2ccc4cccnc4c2-3)cc1	100*	99*	17	60*	·	0
COc1ccc(NC(=O)CC2(CC(=O)O)CCCC2)cn1	-10	5	12	-26	-2	27
COc1ccccc1N(CC(=O)NCCSCc1ccco1)S(=O)(=O)c1ccccc1	·	13	12	-8	13	-5
Cc1ccc(NC(=S)NCCN(C2CCCCC2)C2CCCC2)cc1C	64*	-25	9	28	10	-4
COc1ccccc1CNC(=O)Cc1c[nH]c2ccccc12	·	0	17	5	21	17
